Experimental data collected from several papers.
Protocols differ between the studies behind these lines.
Read-out: cell growth or viability

Compound | cell line | test | setting | measurement | result
CCNc1nc(Nc2ccc(F)c(Cl)c2)c2ccccc2n1 | Vero | MTT | 500 µg/mL | viability | 6.91%
CC(=O)O[C@H]1C(=O)[C@@]2(C)[C@H]([C@H](OC(=O)c3ccccc3)[C@]3(O)C[C@H](OC(=O)[C@H](O)[C@@H](NC(=O)c4ccccc4)c4ccccc4)C(C)=C1C3(C)C)[C@]1(OC(C)=O)CO[C@@H]1C[C@@H]2O | SMMC-7721 | MTT | 48 h | IC50 | 4.27 µM
COc1ccc2c(Cc3ccccc3F)c3n(c(=O)c2c1OC)CCc1cc2c(cc1-3)OCO2 | L929 | CCK-8 | 24 h | IC50 | 26.1 µM
COC(=O)c1[nH]cc(-c2c[nH]c3ccc(Cl)cc23)c1-c1c[nH]c2ccc(Cl)cc12 | RAW264.7 | resazurin | 72 h | CC50 | > 10 µM
Cn1cnc2c1c(=O)n(CC(=O)Nc1c(Cl)cccc1Cl)c(=O)n2C | Vero | MTT | 62.5 µg/mL | viability | 99.8%
C=C1CC[C@H]2C(C)=CC[C@H]3C(=C)C(=O)O[C@@H]3[C@@H]12 | CHO-K1 | MTT | 72 h | CC50 | 7.3 µM
Fc1ccc(NCc2ccc(Oc3ccccn3)cc2)cc1 | Vero | MTT | 72 h | CC50 | > 300 µM
C=C1CC[C@@H](O)[C@]2(C)CC[C@H]3C(=C)C(=O)O[C@@H]3[C@@H]12 | CHO-K1 | MTT | 72 h | CC50 | 31.3 µM
O=S(=O)(NNc1nnc(Cl)c2ccccc12)c1ccc(F)cc1 | Vero | MTT | 250 µg/mL | viability | 24.9%
NC(=O)c1ncn([C@@H]2O[C@H](CO)[C@@H](O)[C@H]2O)n1 | BHK-21 | WST-1 | 72 h | CC50 | > 100 µM
